Measurements as given in ChEMBL document CHEMBL2046418, “Pyrrolidinobenzoic acid inhibitors of influenza virus neuraminidase: the hydrophobic side chain influences type A subtype selectivity” (Bioorg Med Chem, 2012).

Experiments:
Neuraminidase [1] = molecular target: T1, Neuraminidase (Influenza A virus, UniProt B4URF0); assay: Inhibition of Influenza A virus (A/Uruguay/716/2007(H3N2)) neuraminidase using fluorogenic substrate 2'-(4-methylumbelliferyl)-alpha-D-N-acetylneuraminic acid preincubated with inhibitor for 30 mins measured after 15 mins by fluorescence analysis
How it was run: (§1)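 Purified intact virions served as the NA source. They were preincubated 30 min at room temperature with two-fold inhibitor dilutions in 50 mM sodium acetate pH 6.0, 100 µM CaCl2, 320 µM MgCl2 and 60 mM NaCl. 100 µM MUNANA was added, then incubated 15 min at 37 °C and stopped with 5 volumes 0.2 M glycine-NaOH pH 11. IC50 came from a log(inhibitor)-normalized response fit, cross-checked from the linear region of fractional activity versus concentration.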

Neuraminidase [2] = molecular target: T1, Neuraminidase; assay: Inhibition of Influenza A virus (A/Solomon Islands/3/2006(H1N1)) neuraminidase using fluorogenic substrate 2'-(4-methylumbelliferyl)-alpha-D-N-acetylneuraminic acid preincubated with inhibitor for 30 mins measured after 15 mins by fluorescence analysis; how it was run: as §1
[3] = Inhibition of Influenza B virus (B/Malayasia/5206/04) neuraminidase using fluorogenic substrate 2'-(4-methylumbelliferyl)-alpha-D-N-acetylneuraminic acid preincubated with inhibitor for 30 mins measured after 15 mins by fluorescence analysis; how it was run: as §1
Neuraminidase [4] = molecular target: T1, Neuraminidase; assay: Inhibition of Influenza A virus (A/Brisbane/59/2007(H1N1)) neuraminidase using fluorogenic substrate 2'-(4-methylumbelliferyl)-alpha-D-N-acetylneuraminic acid preincubated with inhibitor for 30 mins measured after 15 mins by fluorescence analysis; how it was run: as §1
Neuraminidase [5] = molecular target: T1, Neuraminidase; assay: Inhibition of influenza A virus neuraminidase
How it was run: (§2)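 Enzyme source was purified intact virions. Then 100 μM 2'-(4-methylumbelliferyl)-α-D-N-acetylneuraminic acid was added and incubated 15 min at 37 °C. Reactions were stopped with 0.2 M glycine-NaOH pH 11. IC50 came from normalized log(inhibitor)-response fitting, cross-checked against the linear region of fractional activity versus concentration.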

[6] = Inhibition of influenza B virus neuraminidase
How it was run: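 Purified intact influenza B virions as neuraminidase source. Preincubated 30 min at room temperature with two-fold inhibitor dilutions in 50 mM sodium acetate pH 6.0, 100 μM CaCl2, 320 μM MgCl2, 60 mM NaCl. Then 100 μM 2'-(4-methylumbelliferyl)-α-D-N-acetylneuraminic acid, 15 min at 37 °C, stopped with 5 volumes 0.2 M glycine-NaOH pH 11. Fluorescence read-out. IC50 from log(inhibitor) vs normalized response, cross-checked against the linear region of the fractional-activity curve.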

Neuraminidase [7] = molecular target: T1, Neuraminidase; assay: Inhibition of Influenza A virus (A/Oklahoma/3052/2009(H1N1)) neuraminidase using fluorogenic substrate 2'-(4-methylumbelliferyl)-alpha-D-N-acetylneuraminic acid preincubated with inhibitor for 30 mins measured after 15 mins by fluorescence analysis; how it was run: as §1
Neuraminidase [8] = molecular target: T1, Neuraminidase; assay: Inhibition of Influenza A virus (A/Wisconsin/67/2005(H3N2)) neuraminidase using fluorogenic substrate 2'-(4-methylumbelliferyl)-alpha-D-N-acetylneuraminic acid preincubated with inhibitor for 30 mins measured after 15 mins by fluorescence analysis; how it was run: as §1
[9] = Inhibition of Influenza B virus (B/Malaysia/2506/2004) neuraminidase using fluorogenic substrate 2'-(4-methylumbelliferyl)-alpha-D-N-acetylneuraminic acid preincubated with inhibitor for 30 mins measured after 15 mins by fluorescence analysis; how it was run: as §1
Neuraminidase [10] = molecular target: Neuraminidase (Influenza B virus (strain B/Lee/1940), UniProt P03474); assay: Inhibition of Influenza B virus (B/Lee/1940) neuraminidase using fluorogenic substrate 2'-(4-methylumbelliferyl)-alpha-D-N-acetylneuraminic acid preincubated with inhibitor for 30 mins measured after 15 mins by fluorescence analysis; how it was run: as §2
[11] = molecular target: Neuraminidase (Influenza A virus (A/Puerto Rico/8/1934(H1N1)), UniProt P03468); assay: Inhibition of Influenza A virus (A/Puerto Rico/8/1934(H1N1)) neuraminidase using fluorogenic substrate 2'-(4-methylumbelliferyl)-alpha-D-N-acetylneuraminic acid preincubated with inhibitor for 30 mins measured after 15 mins by fluorescence analysis; how it was run: as §2
Neuraminidase [12] = molecular target: T1, Neuraminidase; assay: Inhibition of influenza A virus avian N9 neuraminidase
Neuraminidase [13] = molecular target: Neuraminidase (Influenza A virus (strain A/Udorn/307/1972 H3N2), UniProt P0DOF9); assay: Inhibition of Influenza A virus (A/udorn/1972(H3N2)) neuraminidase using fluorogenic substrate 2'-(4-methylumbelliferyl)-alpha-D-N-acetylneuraminic acid preincubated with inhibitor for 30 mins measured after 15 mins by fluorescence analysis; how it was run: as §1

For `O=C(O)c1ccc(N2C(=O)CCC2(CO)CO)c(COc2ccccc2)c1`, the IC50 (Neuraminidase [1]) was 40 µM and the IC50 (Neuraminidase [2]) was 400 µM.

Work on `CCC(C)OCc1cc(C(=O)O)ccc1N1C(=O)CCC1(CO)CO` (centres undefined) yielded an IC50 [3] of 80 µM, an IC50 (Neuraminidase [1]) of 0.2 µM and an IC50 (Neuraminidase [2]) of 11 µM.

`CC(C)OCc1cc(C(=O)O)ccc1N1C(=O)CCC1(CO)CO` showed an IC50 (Neuraminidase [4]) of over 10000 µM and an IC50 (Neuraminidase [1]) of 4000 µM.

Work on `CC(=O)N[C@H]1[C@H]([C@H](O)[C@H](O)CO)OC(C(=O)O)=C[C@@H]1O` [NEU5AC2EN] yielded a Ki (Neuraminidase [5]) of 4 µM and a Ki [6] of 4 µM.

In the case of `CCC(CC)OCc1cc(C(=O)O)ccc1N1C(=O)CCC1(CO)CO`, the IC50 (Neuraminidase [4]) is reported as 1 µM, the IC50 [3] is reported as 30 µM and the IC50 (Neuraminidase [1]) is reported as 0.5 µM. For the same molecule, the IC50 (Neuraminidase [2]) was 0.8 µM.

`CCC(CC)Cc1cc(C(=O)O)ccc1N1C(=O)CCC1(CO)CO` gave an IC50 (Neuraminidase [7]) of 3.2 µM, an IC50 (Neuraminidase [8]) of 0.2 µM and an IC50 [9] of 32 µM.

Work on `CC(C)Cc1cc(C(=O)O)ccc1N1C(=O)CCC1(CO)CO` yielded an IC50 [9] of 140 µM and an IC50 (Neuraminidase [1]) of 3 µM.

With `CCCC(CCC)Cc1cc(C(=O)O)ccc1N1C(=O)CCC1(CO)CO` the IC50 (Neuraminidase [8]) was 0.5 µM and the IC50 [9] was 190 µM.

Work on `CCC(CC)Nc1cc(C(=O)O)ccc1N1C(=O)CCC1(CO)CO` yielded an IC50 (Neuraminidase [10]) of 271 µM, an IC50 [11] of 79 µM and an IC50 (Neuraminidase [12]) of 0.048 µM. For the same molecule, the IC50 (Neuraminidase [13]) was 0.49 µM.

In the case of `CCC(=Cc1cc(C(=O)O)ccc1N1C(=O)CCC1(CO)CO)CC`, the IC50 (Neuraminidase [7]) is reported as 3.4 µM, the IC50 (Neuraminidase [8]) is reported as 0.41 µM and the IC50 [9] is reported as 120 µM.

`O=C(O)c1ccc(N2C(=O)CCC2(CO)CO)c(COCc2ccccc2)c1` showed an IC50 (Neuraminidase [1]) of 200 µM and an IC50 (Neuraminidase [2]) of 1600 µM.
